Results on six compounds are retold here after ChEMBL document CHEMBL1152865, “Synthesis and antimycobacterial activities of novel 6-nitroquinolone-3-carboxylic acids” (Eur J Med Chem, 2009).

For orientation: MIC means the lowest concentration that inhibits growth of the organism. Broadly, the CC50 is the concentration giving 50% cytotoxicity. By IC50 is commonly meant the concentration that gives 50% inhibition.

For data set [1], the system named is Mus musculus. As to the kind of experiment: Phototoxicity in Swiss albino mouse exposed to 4 hrs of 18 J/cm'2 UV light irradiation assessed as ear thickness at 140 mg/kg, po after 96 hrs. More on the design: dose 140 mg/kg, route oral. Particulars: in vivo. It counts as organism-based. Summed up:
(§1)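 Female Swiss albino mice about 2 months old, 20-25 g, fasted at least 18 h, six per group. Single oral gavage of 140 mg/kg; vehicle 0.5% aqueous sodium carboxymethylcellulose at 10 ml/kg; lomefloxacin HCl 140 mg/kg as positive control. UVA for 4 h (about 18 J/cm²) from dosing. Both ears scored for erythema, edema and thickness pre-dose, at 4 h, and at about 24, 48, 72 and 96 h.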

Data set [2] concerns Mus musculus. As to the kind of experiment: Phototoxicity in Swiss albino mouse exposed to 4 hrs of 18 J/cm'2 UV light irradiation assessed as erythema at 140 mg/kg, po. Format: organism-based. Set-up: dose 140 mg/kg, route oral. To be noted: in vivo. The essentials: as §1
In data set [3] the test system is Mus musculus. As to the kind of experiment: Phototoxicity in Swiss albino mouse assessed as erythema at 140 mg/kg, po after 4 hrs of 18 J/cm'2 UV light irradiation. It counts as organism-based. Set-up: dose 140 mg/kg, route oral. Particulars: in vivo. Summed up:
as §1

Data set [4] concerns Mus musculus. As to the kind of experiment: Phototoxicity in Swiss albino mouse exposed to 4 hrs of 18 J/cm'2 UV light irradiation assessed as erythema at 140 mg/kg, po after 24 hrs. Format: organism-based. Set-up: dose 140 mg/kg, route oral. Particulars: in vivo. The essentials: as §1
The test system of data set [5] is Mus musculus. The data set is described as follows: Phototoxicity in Swiss albino mouse exposed to 4 hrs of 18 J/cm'2 UV light irradiation assessed as erythema at 140 mg/kg, po after 48 hrs. Format: organism-based. Set-up: dose 140 mg/kg, route oral. Particulars: in vivo. The essentials:
as §1

Data set [6] deals with Mus musculus. The data set is described as follows: Phototoxicity in Swiss albino mouse exposed to 4 hrs of 18 J/cm'2 UV light irradiation assessed as erythema at 140 mg/kg, po after 72 hrs. It counts as organism-based. More on the design: dose 140 mg/kg, route oral. Particulars: in vivo. The essentials:
as §1

In data set [7] the test system is Mus musculus. As to the kind of experiment: Phototoxicity in Swiss albino mouse exposed to 4 hrs of 18 J/cm'2 UV light irradiation assessed as erythema at 140 mg/kg, po after 96 hrs. It counts as organism-based. More on the design: dose 140 mg/kg, route oral. To be noted: in vivo. The essentials: as §1
Data set [8] concerns Mycobacterium tuberculosis. The data set is described as follows: Antibacterial activity against Mycobacterium tuberculosis H37Rv by agar dilution method. Format: functional. The essentials: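 Agar dilution in Middlebrook 7H11 agar supplemented with OADC, following an approach similar to NCCLS guidance. MIC determined in duplicate.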
In general terms: In agar dilution the substance is mixed into plates at graded concentrations.

Data set [9] relates to Mycolicibacterium smegmatis. The data set is described as follows: Antibacterial activity against Mycobacterium smegmatis ATCC 14468 by agar dilution method. Format: functional. Summed up: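 Agar dilution on Middlebrook 7H11 agar with OADC supplement, following an NCCLS-type procedure; MIC read in duplicate.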
Data set [10] is described as follows: Cytotoxicity against african green monkey Vero cells after 72 hrs by MTT assay. It counts as cell-based. Particulars: chlorocebus sabaeus. The essentials: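 Cells exposed to compound for 72 h; viability from cellular MTT conversion to formazan; CC50 derived.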
(In general: Tetrazolium dyes change colour on reduction, which living cells bring about.)

The subject of data set [11] is Mycobacterium tuberculosis. The data set is described as follows: Antimycobacterial activity against Mycobacterium tuberculosis ATCC 35801 infected in CD1 mouse assessed as bacterial load in lungs at 50 mg/kg, ip administered 10 days postinfection for 10 days measured after 35 days of infection. Format: functional. To be noted: route intraperitoneal. Summed up: (§2)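 Six-week-old female CD-1 mice, six per group, infected intravenously via the caudal vein with approximately 10⁷ viable M. tuberculosis ATCC 35801. Intraperitoneal treatment ran days 10–20 post-infection. At day 35, spleen and right lung were homogenized, serially 10-fold diluted and plated on 7H10 agar, incubated 37 °C, 4 weeks. Log CFU compared with vehicle-treated controls.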

Data set [12] relates to Mycobacterium tuberculosis. As to the kind of experiment: Antimycobacterial activity against Mycobacterium tuberculosis ATCC 35801 infected in CD1 mouse assessed as bacterial load in spleen at 50 mg/kg, ip administered 10 days postinfection for 10 days measured after 35 days of infection. Format: functional. Particulars: route intraperitoneal. The essentials: as §2
The nature of data set [13]: Inhibition of Mycobacterium smegmatis DNA gyrase assessed as inhibition of relaxed circular pUC18 supercoiling activity by agarose gel electrophoresis. More on the design: species or system Mycolicibacterium smegmatis. Summed up:
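Gyrase purified from M. smegmatis, pre-incubated with compound in DMSO. Then 400 ng relaxed pUC18 added in 35 mM Tris-HCl pH 7.5, 5 mM MgCl2, 25 mM potassium glutamate, 2 mM spermidine, 2 mM ATP, BSA, yeast tRNA and 5% glycerol. Incubated 30 min at 37 °C; read-out by agarose gel electrophoresis. Ciprofloxacin and 5% DMSO reactions run as controls.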

The test system of data set [14] is Mus musculus. The data set is described as follows: Phototoxicity in Swiss albino mouse exposed to 18 J/cm'2 UV light irradiation assessed as ear thickness at 140 mg/kg, po. It counts as organism-based. Set-up: dose 140 mg/kg, route oral. To be noted: in vivo. Summed up:
as §1

Data set [15] deals with Mus musculus. The data set is described as follows: Phototoxicity in Swiss albino mouse assessed as ear thickness at 140 mg/kg, po measured after 4 hrs of 18 J/cm'2 UV light irradiation. Format: organism-based. To be noted: in vivo. More on the design: dose 140 mg/kg, route oral. The essentials:
as §1

The test system of data set [16] is Mus musculus. As to the kind of experiment: Phototoxicity in Swiss albino mouse exposed to 4 hrs of 18 J/cm'2 UV light irradiation assessed as ear thickness at 140 mg/kg, po after 24 hrs. It counts as organism-based. More on the design: dose 140 mg/kg, route oral. To be noted: in vivo. The essentials:
as §1

Data set [17] relates to Mus musculus. The data set is described as follows: Phototoxicity in Swiss albino mouse exposed to 4 hrs of 18 J/cm'2 UV light irradiation assessed as ear thickness at 140 mg/kg, po after 48 hrs. Format: organism-based. More on the design: dose 140 mg/kg, route oral. To be noted: in vivo. The essentials: as §1
In data set [18] the test system is Mus musculus. As to the kind of experiment: Phototoxicity in Swiss albino mouse exposed to 4 hrs of 18 J/cm'2 UV light irradiation assessed as ear thickness at 140 mg/kg, po after 72 hrs. It counts as organism-based. Set-up: dose 140 mg/kg, route oral. To be noted: in vivo. The essentials: as §1
Data set [19] deals with Mycobacterium tuberculosis. As to the kind of experiment: Antimycobacterial activity against Mycobacterium tuberculosis ATCC 35801 infected in CD1 mouse assessed as bacterial load in lungs at 25 mg/kg, ip administered 10 days postinfection for 10 days measured after 35 days of infection. Format: functional. To be noted: route intraperitoneal. The essentials:
as §2

The test system of data set [20] is Mycobacterium tuberculosis. The data set is described as follows: Antimycobacterial activity against Mycobacterium tuberculosis ATCC 35801 infected in CD1 mouse assessed as bacterial load in spleen at 25 mg/kg, ip administered 10 days postinfection for 10 days measured after 35 days of infection. Format: functional. Particulars: route intraperitoneal. The essentials:
as §2

≈ marks a conversion by molar mass, not a printed value.

For `O=C(O)c1cn(C2CC2)c2cc(N3CCN(Cc4ccc5c(c4)OCO5)CC3)c([N+](=O)[O-])cc2c1=O`, the Activity is on record as 0.29 mm in data set [1]; “Non-toxic” in data set [2]; “Non-toxic” in data set [3]; “Non-toxic” in data set [4]; “Non-toxic” in data set [5]; “Non-toxic” in [6]. In addition, the Activity result in [7] was “Non-toxic”; in data set [14] it was 0.25 mm; in data set [15], 0.27 mm; in data set [16] it was 0.28 mm; in [17] it was 0.28 mm; in data set [18], 0.31 mm. Besides, the MIC was determined as 0.08 µM (≈ 0.0394 µg/mL) in data set [8] and 0.79 µM (≈ 0.389 µg/mL) in data set [9]. In [10], this compound returned a CC50 at 72 h of 127 µM. The results for the log10cfu in [11] and in data set [12] were 5.21 and 4.87, respectively. Besides, the IC50 in data set [13] was determined as 30 µg/mL (≈ 60.9 µM).
On to `O=C(O)c1cn(C2CC2)c2cc(N3CCC(N4CCCCC4)CC3)c([N+](=O)[O-])cc2c1=O`, for which the Activity in data set [1] is 0.28 mm; in data set [2] it was “Non-toxic”; in data set [3] it was “Non-toxic”; in [4], “Non-toxic”; in data set [5], “Non-toxic”; in data set [7], “Non-toxic”. The Activity in [14] is listed as 0.24 mm; in data set [15], 0.26 mm; in [16], 0.26 mm; in [17] it was 0.26 mm; in [18], 0.29 mm. In addition, the MIC in [8] came to 0.43 µM (≈ 0.189 µg/mL); in [9], 1.77 µM (≈ 0.78 µg/mL). Besides, the CC50 at 72 h in data set [10] amounted to 142 µM. Also, in [13], the IC50 worked out at 20 µg/mL (≈ 45.4 µM).
In the case of `CN1CCN(c2cc3c(cc2[N+](=O)[O-])c(=O)c(C(=O)O)cn3C2CC2)CC1c1ccccc1` (stereo not given), the Activity in data set [1] was 0.34 mm; in data set [2], “Non-toxic”; in data set [3], “Non-toxic”; in data set [5], “Non-toxic”; in data set [6], “Non-toxic”; in data set [7], “Non-toxic”. In addition, the Activity in [14] came to 0.3 mm; in data set [15], 0.31 mm; in data set [16], 0.3 mm; in data set [17] it was 0.32 mm; in data set [18] it was 0.32 mm. Besides, the MIC turned out to be 0.2 µM (≈ 0.0897 µg/mL) in data set [8] and 0.87 µM (≈ 0.39 µg/mL) in [9]. In data set [10], the midpoint of cytotoxicity, the CC50 at 72 h, lay at 136 µM. Also, the IC50 in data set [13] amounted to 30 µg/mL (≈ 66.9 µM).
Regarding `COc1c(N2CCNC(C)C2)c(F)cc2c(=O)c(C(=O)O)cn(C3CC3)c12` (stereo not given) [GATIFLOXACIN], the MIC in data set [8] was found to be 1.04 µM (≈ 0.39 µg/mL); in data set [9], 2.08 µM (≈ 0.781 µg/mL). In data set [10], this compound gave a CC50 at 72 h above 155 µM. For the same compound, the log10cfu in data set [11] came to 6.02; in [12], 6.92.
For the compound `NNC(=O)c1ccncc1` [ISONIAZID], the MIC in data set [8] turned out to be 0.36 µM (≈ 0.0494 µg/mL); in [9] it was 45.6 µM (≈ 6.25 µg/mL). The CC50 at 72 h in [10] was above 456 µM. Besides, the log10cfu turned out to be 5.86 in data set [19] and 4.71 in data set [20].
On to `CCn1cc(C(=O)O)c(=O)c2cc(F)c(N3CCNC(C)C3)c(F)c21` (stereo not given) [LOMEFLOXACIN], for which the Activity in data set [1] is reported as 0.6 mm; in data set [2], “Non-toxic”; in data set [3], “Toxic”; in data set [4], “Toxic”; in data set [5] it was “Toxic”; in data set [6] it was “Toxic”. The Activity entry in [7] was “Toxic”; in [14] it was 0.31 mm; in [15] it was 0.4 mm; in data set [16], 0.48 mm; in data set [17], 0.53 mm; in data set [18], 0.64 mm.
